Test results taken from ChEMBL document CHEMBL4513216, “Probing the Open Global Health Chemical Diversity Library for Multistage-Active Starting Points for Next-Generation Antimalarials” (ACS Infect Dis, 2020).

Assay: Toxicity liver stage against HepG2, at 10uM
Assay type: cell-based
Set-up: test concentration 10 uM, cell line HepG2-A16-CD81EGFP
Settings: human, HepG2-A16-CD81EGFP cells; read-out: INHIBITION
Procedure, shortened: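 Uninfected HepG2-A16-CD81EGFP cells, 3 × 10^3 per well, 1536-well, plated on prespotted compound at 10 μM final, parasite-free screening media added to match infected plates; puromycin 10 μM positive, DMSO 0.5% negative; run in parallel with 48 h PbLuc assay at 37 °C, 5% CO2; viability by CellTiter-Glo luminescence, normalized to controls.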

SMILES	cytotoxicity at 10 µM
CCOC(=O)c1sc(NC(=O)C(C)C)c(C#N)c1C	-15.9%
Cc1nc(CCNC(=O)NCc2ccc(N(C)C)nc2)cs1	-11.3%
CCN(CC)CC[C@H]1CN(C(=O)c2ccc(F)cc2)CC[C@H]1CC(=O)O	3.1%
Cc1nnc(SC2CCc3ccccc3NC2=O)n1C (stereo unspecified)	-1.31%
O=C(NCCc1ccccc1)NCCN1CCC(c2cccs2)CC1	-4.16%
CS(=O)(=O)N1CCN(c2cc(-n3cccc3)ncn2)CC1	4.65%
CC(C)CN1C(=O)C2(CCN(Cc3ccc(F)cc3)C2)c2ccccc21 (stereo unspecified)	13%
Cn1ccc(C(=O)NC2CCC23CCN(Cc2nccs2)CC3)c1 (stereo unspecified)	-136%
Cc1noc2nc3c(c(C(=O)/N=c4\[nH]nc(C(C)C)s4)c12)CCC3	-6.53%
COc1cccc(-c2cc(C(=O)N3N=C(C)CC3(O)C(F)(F)F)[nH]n2)c1 (stereo unspecified)	5.97%
CCn1cc(S(=O)(=O)N2CCN(C(=O)c3cc(Br)cs3)CC2)c(C)n1	2.73%
CC(C(=O)O)n1nc(C(F)(F)F)c(Br)c1C1CC1 (stereo unspecified)	10.3%
CCOCC(=O)N1CCC(C)(c2nccs2)CC1	7.64%
O=C(Cc1cccs1)N1CCC(O)(CN2CCc3ccccc3C2)C1 (stereo unspecified)	-1.47%
CN(C(=O)C1CCOCC1)[C@@H]1CCC[C@@H](N2CCOCC2)[C@@H]1O	2.19%
Cc1cnc(C2CCCN(C(=O)c3c[nH]c(=O)[nH]c3=O)C2)s1 (stereo unspecified)	-1.58%
CC(=O)N1CCOC(c2cc(N3CC(O)C3)nc(C)n2)C1 (stereo unspecified)	3.16%
COCCC(=O)N1CCC(c2noc3nc(C)cc(C(F)(F)F)c23)CC1	4.45%
Nc1nc(C2CCN(C(=O)c3cncs3)CC2)cs1	-1.49%
CCCN1Cc2ccccc2NC(=O)C12CCNC2 (stereo unspecified)	5.92%
Cc1cc(C)n(-c2cccc(NC(=O)N3CCC[C@@H]3CO)c2)n1	13.9%

SMILES	cytotoxicity at 10 µM
CC1CCN(S(=O)(=O)N2CCCN(CC3CCCO3)CC2)CC1 (stereo unspecified)	-5.15%
CCN1CCCCC1C(=O)N1CCC(OCCOC)CC1 (stereo unspecified)	-6.81%
Cc1ccccc1CC(C)(C)NC(=O)COc1cccc(C(N)=O)c1	20.4%
CCOC(=O)c1cnn(C2CCN(C(=O)CCC(C)C)CC2)c1N	-0.12%
O=C(Nc1ccnc2ccnn12)c1ccc(N2CCC(O)CC2)cc1	53.4%
CNC(=O)c1cccc(NC(=O)NC(C)c2cc(C)oc2C)c1C (stereo unspecified)	-9.26%
CC(=O)N(CCC(=O)NC1(C#N)CCC1)Cc1ccccc1	12.6%
CCc1cc(CNC(=O)Nc2cc(F)cc(N3CCCC3)c2)on1	4.79%
CC(NCCCC#N)c1ccc(-c2cccnc2)cc1 (stereo unspecified)	11.3%
COCCN(c1ccncc1)S(=O)(=O)c1cc(C)cc(F)c1	7.83%
CN(C)Cc1nc(C2(NC(=O)Nc3cccc(F)c3)CCCC2)no1	2.32%
Cc1cc(C(=O)Nc2ccn(CCCN3CCCC3)n2)no1	-4.13%
Cc1cccc(N(CC(=O)N2CCCCC2)Cc2nc(=O)[nH][nH]2)c1	-2.85%
Cc1ccc(OCc2nnc(SCC3CCCN(C)C3)o2)cc1 (stereo unspecified)	-3.73%
CCOCc1ccccc1NC(=O)NC1CCN(CC(F)(F)F)C1 (stereo unspecified)	1.81%
O=C(c1ccccc1)N1CC[C@H]2C[C@@H](c3nnc(C4CC4)o3)O[C@@H]2C1	-99.2%
O=C(c1ccccc1)N1CC[C@H]2C[C@H](c3nnc(C4CC4)o3)O[C@@H]2C1	-102%
O=C(N1CCCC1)N1CCn2c(Cn3cccn3)cnc2C1	-69.1%
Cc1nc(NCC2CC2)nc2c1COCC21CCNC1 (stereo unspecified)	-72.8%
CN(CCCc1cnn(C)c1)C(=O)Nc1cccc2[nH]nnc12	-3.98%
Cc1ccccc1Oc1ncccc1CNC(=O)Cn1cccnc1=O	-16.8%

SMILES	cytotoxicity at 10 µM
CC(C)NC(=O)N1CCCC(Cn2cc(-c3ccc(F)cc3)nn2)C1 (stereo unspecified)	12.5%
OC1(CNCCSc2ccccn2)CCCNC1 (stereo unspecified)	-6.46%
COCCN(C)CC(=O)N1C[C@@H](NC(C)=O)[C@H](c2ccc(OC)cc2)C1	1.45%
NC(=O)c1csc(N2CCCC(c3nc4ccccc4[nH]3)C2)n1 (stereo unspecified)	8.5%
Nc1cnc(-c2ccc(F)cc2Cl)cn1	-136%
CSc1nccc(NCc2cc3n(n2)CCCN(S(C)(=O)=O)C3)n1	3.25%
COc1ccc(C(=O)N2CCN(c3cc(CCN)nc(C)n3)CC2)cc1	-8.56%
CN(Cc1cc2n(n1)CCCN(C(=O)N1CCCC1)C2)Cc1nccs1	-0.63%
CN(CCCc1cnn(C)c1)C(=O)Nc1cccc2[nH]ncc12	-1.89%
COCCN1CC(C(=O)N(CCN(C)C)Cc2ccc(C)s2)CC1=O (stereo unspecified)	1.98%
COc1cccc(OCC2CCCN(C(=O)c3ncoc3C3CC3)C2)c1 (stereo unspecified)	3.79%
c1ccc2c(c1)CCN(c1ncnc3sc4c(c13)CCNC4)C2	5.66%
CCc1csc(CCNC(=O)C2CC(=O)N(C(C)C)C2)n1 (stereo unspecified)	-11.9%
Cc1nn2c(N3CCC(O)C3)cc(-c3ccccc3)nc2c1C (stereo unspecified)	-11.5%
Cn1c(Cn2ccnc2)nnc1C1CCN(C(=O)C2(C)CC2)CC1	-9.7%
N#CCCSc1sc2c(O)cc(O)nc2c1C#N	-6.11%
CC(C)c1cc(COCCCC(=O)O)no1	11.1%
Cn1nc(C2CCCN(Cc3ccsc3)C2)c2nccnc21 (stereo unspecified)	-2.58%
O=C(CCc1nccs1)N1CCCC(n2cccn2)C1 (stereo unspecified)	-14.4%
Cc1nc(C)n(CC2CCCN2CC(=O)NC2CCOCC2)n1 (stereo unspecified)	-4.43%
CS(=O)(=O)NCC1CCCN(C(=O)c2cccc(F)c2)C1 (stereo unspecified)	-6.93%

SMILES	cytotoxicity at 10 µM
Cc1noc(CN2CCCC2c2noc(C3CC3)n2)n1 (stereo unspecified)	-23.6%
Cc1ccc(C)c(OCCN2CCC(N3CCNC3=O)CC2)c1	1.85%
Cc1cc(C(=O)N2CCCC2Cn2nc(C)cc2C)on1 (stereo unspecified)	-8.21%
COc1ccc(Cl)cc1CC(=O)N1CCN(CCO)CC1	-9.51%
Cn1nccc1-c1ccc2nc(C3CCN(CC4CC4)CC3)nn2c1	5.85%
Cc1cnc(N2Cc3nccn3CC(Cn3ncccc3=O)C2)nc1 (stereo unspecified)	7.54%
CCO[C@H]1CN(CC2CCOCC2)[C@@H]2CCCO[C@H]12	-109%
CN(C)c1ncnc2c1CCN(CC1CCCC1)CC2	1.03%
NCC1CCC2(CCN(C(=O)c3ccccn3)CC2)CO1 (stereo unspecified)	-111%
CCOC[C@]12COC[C@H]1CN(Cc1ccc3c(c1)OCO3)C2	-119%
Cc1ccc2c(n1)N(CCN(C)C)CCN(C(=O)c1cscn1)C2	-72.7%
O=C(c1ccccc1)N1CCS(=O)(=O)[C@@H]2CCNCC[C@@H]21	-127%
CC(=O)N1CCO[C@@H]2CN(Cc3ccccc3Cl)C[C@@H]2C1	-110%
CCn1ncc2c1C(COC)N(C(=O)c1cscn1)CC2 (stereo unspecified)	-98.1%
Cc1nc(CN2C(=O)COC3(CCN(Cc4ccsc4)CC3)C2C)cs1 (stereo unspecified)	-123%
Cc1oncc1C(=O)NCc1cc(=O)n2c(n1)CN(CC(C)C)CCC2	-0.187%
CN(C)C(=O)COCC1CN(S(C)(=O)=O)Cc2ncn(C)c21 (stereo unspecified)	4.39%
O[C@@H]1CC(CNCc2ccc(F)cc2)(COc2cccnc2)C[C@@H]1O (stereo partly specified)	-10.8%
